Results taken from ChEMBL document CHEMBL3870311, “Synthesis and biological evaluation of C1-O-substituted-3-(3-butylamino-2-hydroxy-propoxy)-xanthen-9-one as topoisomerase IIα catalytic inhibitors” (Eur J Med Chem, 2016).
pIC50: −log10 of the molar value. Structures can show the parent of a compound that is named as a salt. The source made the active and inactive calls. The calls are words filed in the database; no cut-off is given here.

What was measured:
[1] = Cytotoxicity against human T47D cells assessed as reduction in cell growth after 72 hrs by CCK8 assay; assay type: functional, cell-based
In short: (§1)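 Cells (2~4 x 10^4 per well) seeded overnight in media with 10% FBS, 37 °C, 5% CO₂, then exposed to graded compound concentrations for 72 h. CCK-8 solution added for a further 4 h; absorbance read at 450 nm. IC₅₀ from four-parameter logistic fit; adriamycin, etoposide and camptothecin as positive controls.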

[2] = Cytotoxicity against human HCT15 cells assessed as reduction in cell growth after 72 hrs by CCK8 assay; assay type: functional, cell-based; settings: HCT-15, 72 h; in short: as §1
[3] = Cytotoxicity against human NCI-N87 cells assessed as reduction in cell growth after 72 hrs by CCK8 assay; assay type: functional, cell-based; settings: NCI-N87, 72 h; in short: as §1
[4] = Cytotoxicity against human HeLa cells assessed as reduction in cell growth after 72 hrs by CCK8 assay; assay type: functional, cell-based; in short: as §1
[5] = target: T1, DNA topoisomerase 2-alpha (Homo sapiens, UniProt P11388); test: Inhibition of human topoisomerase-2 alpha at 100 uM using supercoiled pBR322 DNA as substrate after 30 mins by agarose gel electrophoresis method relative to control
[6] = target: T1, DNA topoisomerase 2-alpha; test: Inhibition of human topoisomerase-2 alpha at 20 uM using supercoiled pBR322 DNA as substrate after 30 mins by agarose gel electrophoresis relative to control
[7] = target: T1, DNA topoisomerase 2-alpha; test: Inhibition of topoisomerase-2 alpha catalytic activity in human T47D cells assessed as increase in free topoisomerase-2 alpha level at 50 uM after 2 hrs by Western blot method; assay type: cell-based
In short: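 T47D cells (2 x 10^5 per well) seeded overnight, treated 2 h at 37 °C with 50 µM compound or etoposide in serum-free RPMI. Harvested cells washed in PBS, lysed in 62.5 mM Tris-HCl pH 6.8, 1 mM EDTA, 2% SDS with sonication; cleared supernatant run on 10% SDS-PAGE and free topo IIα detected by Western blot.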

T1 sequence (P11388 whole entry): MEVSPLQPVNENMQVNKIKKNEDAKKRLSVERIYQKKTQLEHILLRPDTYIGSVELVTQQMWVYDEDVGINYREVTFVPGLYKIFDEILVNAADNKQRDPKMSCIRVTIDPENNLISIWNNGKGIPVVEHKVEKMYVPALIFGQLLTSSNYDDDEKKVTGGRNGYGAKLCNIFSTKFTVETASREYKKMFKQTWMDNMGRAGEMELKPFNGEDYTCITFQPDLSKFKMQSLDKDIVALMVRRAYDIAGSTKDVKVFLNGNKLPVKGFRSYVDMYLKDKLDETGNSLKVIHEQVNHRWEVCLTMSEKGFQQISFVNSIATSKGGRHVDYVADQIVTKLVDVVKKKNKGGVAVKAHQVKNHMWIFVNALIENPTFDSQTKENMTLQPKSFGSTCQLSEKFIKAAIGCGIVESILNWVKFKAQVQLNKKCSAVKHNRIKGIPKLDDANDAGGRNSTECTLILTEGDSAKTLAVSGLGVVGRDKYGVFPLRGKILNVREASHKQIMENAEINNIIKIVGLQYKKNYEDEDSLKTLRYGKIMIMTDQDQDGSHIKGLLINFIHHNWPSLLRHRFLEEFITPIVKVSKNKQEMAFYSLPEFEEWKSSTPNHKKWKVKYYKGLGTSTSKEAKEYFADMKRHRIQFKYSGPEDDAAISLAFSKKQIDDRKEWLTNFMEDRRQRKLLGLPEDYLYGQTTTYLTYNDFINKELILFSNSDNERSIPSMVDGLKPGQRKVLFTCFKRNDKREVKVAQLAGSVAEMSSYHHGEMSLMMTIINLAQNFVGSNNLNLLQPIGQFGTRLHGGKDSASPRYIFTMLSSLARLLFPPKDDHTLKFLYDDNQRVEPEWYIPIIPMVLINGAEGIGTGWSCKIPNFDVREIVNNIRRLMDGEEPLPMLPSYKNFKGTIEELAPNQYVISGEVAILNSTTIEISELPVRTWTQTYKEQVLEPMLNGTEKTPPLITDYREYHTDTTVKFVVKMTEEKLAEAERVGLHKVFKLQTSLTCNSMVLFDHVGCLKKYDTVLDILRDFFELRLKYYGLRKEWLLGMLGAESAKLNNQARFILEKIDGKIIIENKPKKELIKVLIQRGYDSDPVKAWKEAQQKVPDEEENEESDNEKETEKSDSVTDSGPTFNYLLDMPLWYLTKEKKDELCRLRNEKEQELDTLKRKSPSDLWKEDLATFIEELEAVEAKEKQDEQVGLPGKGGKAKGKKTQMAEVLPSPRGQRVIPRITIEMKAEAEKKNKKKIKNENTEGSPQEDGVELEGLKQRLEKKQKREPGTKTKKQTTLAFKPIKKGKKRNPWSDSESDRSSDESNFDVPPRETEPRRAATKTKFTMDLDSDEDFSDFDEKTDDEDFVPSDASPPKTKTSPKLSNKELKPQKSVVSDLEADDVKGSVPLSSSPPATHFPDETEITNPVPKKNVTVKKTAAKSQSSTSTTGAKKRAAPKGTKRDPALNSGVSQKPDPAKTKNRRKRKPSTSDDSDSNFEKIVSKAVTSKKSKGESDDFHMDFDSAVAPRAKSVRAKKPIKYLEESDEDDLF

SMILES | pIC50 [1] | pIC50 [2] | pIC50 [3] | pIC50 [4] | inhibition [5] | inhibition [6] | inhibition [7]
CCCCNCC(O)COc1cc(OCCCC)c2c(=O)c3cccc(OC)c3oc2c1 (configuration not stated) | 5.95 | 5.22 | 5.79 | 5.12 | 24.2% |  | 
CCCCNCC(O)COc1cc(OCc2cccc(OC)c2)c2c(=O)c3cccc(OC)c3oc2c1 (configuration not stated) | 5.87 | 5.76 | 5.88 | 5.64 | 41.6% | 12.4% | 
COc1ccc(COc2cc(OCC3CO3)cc3oc4ccccc4c(=O)c23)cc1 (configuration not stated) | 5.53 | 5.76 | 5.43 | 5.80 | 0% |  | 
CCCCNCC(O)COc1cc(OCc2cccc(Cl)c2)c2c(=O)c3cccc(OC)c3oc2c1 (configuration not stated) | 6.17 | 5.80 | 5.94 | 5.62 | 45.4% | 6.3% | 
COc1cccc2c1C(=O)c1c(O)c3c(c(O)c1C2=O)C[C@@](O)(C(=O)CO)C[C@@H]3O[C@H]1C[C@H](N)[C@H](O)[C@H](C)O1 [DOXORUBICIN HYDROCHLORIDE] | 5.85 |  | 6.15 | 5.77 |  |  | 
CCCCNCC(O)COc1cc(OCc2cccc(C(F)(F)F)c2)c2c(=O)c3ccccc3oc2c1 (configuration not stated) | 6.85 | 5.61 | 6.62 | 5.65 | 64.6% | 9.3% | 
O=c1c2ccccc2oc2cc(OCC3CO3)cc(OCCc3cccc(Cl)c3)c12 (configuration not stated) | 5.87 | 5.38 | 5.50 | 5.84 | 0% |  | 
CCCCCOc1cc(OCC(O)CNCCCC)cc2oc3c(OC)cccc3c(=O)c12 (configuration not stated) | 6.11 | 5.74 | 6.32 | 5.42 | 36.3% | 9.5% | 
CC[C@@]1(O)C(=O)OCc2c1cc1n(c2=O)Cc2cc3ccccc3nc2-1 [CAMPTOTHECIN] | 7.10 | 8.85 | 6.22 | 6.89 |  |  | 
COc1cccc2c(=O)c3c(OCc4cccc(C(F)(F)F)c4)cc(OCC4CO4)cc3oc12 (configuration not stated) | 5.54 | 6.44 | 5.65 | 5.37 | 0% |  | 
CCCCNCC(O)COc1cc(OCCCC)c2c(=O)c3ccccc3oc2c1 (configuration not stated) | 5.81 | 5.06 | 5.79 | 5.68 | 27.1% |  | 
CCCCNCC(O)COc1cc(OC(C)C)c2c(=O)c3cccc(OC)c3oc2c1 (configuration not stated) | 5.57 | 5.02 | 7.10 | 4.84 | 7.5% |  | 
CCCCCOc1cc(OCC2CO2)cc2oc3c(OC)cccc3c(=O)c12 (configuration not stated) | 5.34 | 6.43 | 5.77 | 5.39 | 5% |  | 
CCOc1cc(OCC2CO2)cc2oc3ccccc3c(=O)c12 (configuration not stated) | 5.44 | 5.40 | 5.41 | 6.10 | 0% |  | 
CCCCNCC(O)COc1cc(OCc2cccc(C(F)(F)F)c2)c2c(=O)c3cccc(OC)c3oc2c1 (configuration not stated) | 5.70 | 5.58 | 5.70 | 5.58 | 58.1% | 14.2% | 
O=c1c2ccccc2oc2cc(OCC3CO3)cc(OCc3ccccc3)c12 (configuration not stated) | 5.51 | 5.82 | 5.29 | 5.72 | 0% |  | 
CCCCNCC(O)COc1cc(OCc2ccc(OC)cc2)c2c(=O)c3cccc(OC)c3oc2c1 (configuration not stated) | 5.82 | 5.64 | 6.60 | 5.74 | 44.8% | 13.9% | 
O=c1c2ccccc2oc2cc(OCC3CO3)cc(OCc3cccc(Cl)c3)c12 (configuration not stated) | 5.48 | 5.71 | 5.72 | 5.45 | 0% |  | 
CCCCNCC(O)COc1cc(OCc2cccc(Cl)c2)c2c(=O)c3ccccc3oc2c1 (configuration not stated) | 5.93 | 5.65 | 6.77 | 5.55 | 56.3% | 22.4% | 
O=c1c2ccccc2oc2cc(OCC3CO3)cc(OCc3cccc(C(F)(F)F)c3)c12 (configuration not stated) | 5.64 | 5.29 | 5.87 | 5.37 | 0% |  | 
CCCCOc1cc(OCC2CO2)cc2oc3c(OC)cccc3c(=O)c12 (configuration not stated) | 5.79 | 6.66 | 6.51 | 5.97 | 14.1% |  | 
COc1ccc(COc2cc(OCC3CO3)cc3oc4c(OC)cccc4c(=O)c23)cc1 (configuration not stated) | 5.11 | 6.38 | 5.85 | 5.76 | 0% |  | 

SMILES | pIC50 [1] | pIC50 [2] | pIC50 [3] | pIC50 [4] | inhibition [5] | inhibition [6] | inhibition [7]
CCCCCOc1cc(OCC2CO2)cc2oc3ccccc3c(=O)c12 (configuration not stated) | < 4.30 | 5.48 | 4.96 | 5.75 | 0% |  | 
CCCCNCC(O)COc1cc(OCC)c2c(=O)c3cccc(OC)c3oc2c1 (configuration not stated) | 5.37 | 4.97 | 5.65 | 4.63 | 10.7% |  | 
COc1cccc2c(=O)c3c(OCCc4ccc(Cl)cc4)cc(OCC4CO4)cc3oc12 (configuration not stated) | < 4.30 | 4.34 | 5.83 | < 4.30 | 0% |  | 
CCCCCOc1cc(OCC(O)CNCCCC)cc2oc3ccccc3c(=O)c12 (configuration not stated) | 5.90 | 5.34 | 7.22 | 5.59 | 29.4% |  | 
COc1cccc(COc2cc(OCC3CO3)cc3oc4ccccc4c(=O)c23)c1 (configuration not stated) | 5.43 | 5.83 | 5.49 | 5.80 | 0% |  | 
CCCCNCC(O)COc1cc(OCc2ccccc2)c2c(=O)c3ccccc3oc2c1 (configuration not stated) | 5.55 | 5.51 | 5.84 | 5.15 | 65.4% | 22.2% | 
CCCCNCC(O)COc1cc(OCCc2cccc(Cl)c2)c2c(=O)c3ccccc3oc2c1 (configuration not stated) | 5.76 | 5.64 | 6.42 | 5.59 | 46.2% | 16.6% | Active
COc1cccc2c(=O)c3c(OCCc4cccc(Cl)c4)cc(OCC4CO4)cc3oc12 (configuration not stated) | 5.56 | 5.97 | 5.95 | 6.33 | 0% |  | 
CCCCNCC(O)COc1cc(OC(C)C)c2c(=O)c3ccccc3oc2c1 (configuration not stated) | 5.33 | 4.36 | 5.69 | 4.44 | 1.5% |  | 
COc1cccc2c(=O)c3c(OCc4ccccc4)cc(OCC4CO4)cc3oc12 (configuration not stated) | 5.69 | 6.47 | 5.76 | 5.78 | 3.3% |  | 
CCCCOc1cc(OCC2CO2)cc2oc3ccccc3c(=O)c12 (configuration not stated) | 5.43 | 5.61 | 5.34 | 5.74 | 0% |  | 
CCCCNCC(O)COc1cc(OCc2cccc(OC)c2)c2c(=O)c3ccccc3oc2c1 (configuration not stated) | 5.59 | 5.72 | 7.15 | 5.23 | 58.7% | 19.5% | 
CC(C)Oc1cc(OCC2CO2)cc2oc3ccccc3c(=O)c12 (configuration not stated) | 5.71 | 5.79 | 6.54 | 5.79 | 0.1% |  | 
CCCCNCC(O)COc1cc(OCc2ccc(OC)cc2)c2c(=O)c3ccccc3oc2c1 (configuration not stated) | 5.85 | 5.66 | 5.74 | 5.32 | 55.9% | 21.1% | 
CCCCNCC(O)COc1cc(OCc2ccccc2)c2c(=O)c3cccc(OC)c3oc2c1 (configuration not stated) | 5.62 | 5.68 | 5.91 | 5.65 | 51.6% | 11.1% | 
O=c1c2ccccc2oc2cc(OCC3CO3)cc(OCCc3ccc(Cl)cc3)c12 (configuration not stated) | 6.01 | 5.28 | 5.69 | 5.31 | 0% |  | 
CCCCNCC(O)COc1cc(OCCc2cccc(Cl)c2)c2c(=O)c3cccc(OC)c3oc2c1 (configuration not stated) | 6.72 | 5.83 | 6.40 | 5.59 | 62.8% | 20.4% | Active
COc1cccc(COc2cc(OCC3CO3)cc3oc4c(OC)cccc4c(=O)c23)c1 (configuration not stated) | 5.39 | 6.46 | 5.88 | 5.61 | 0% |  | 
COc1cccc2c(=O)c3c(OCc4cccc(Cl)c4)cc(OCC4CO4)cc3oc12 (configuration not stated) | 5.81 | 6.77 | 6.02 | 5.77 | 1.7% |  | 
COc1cccc2c(=O)c3c(OC(C)C)cc(OCC4CO4)cc3oc12 (configuration not stated) | 5.76 | 6.51 | 5.51 | 5.73 | 1.5% |  | 
CCCCNCC(O)COc1cc(OCC)c2c(=O)c3ccccc3oc2c1 (configuration not stated) | 5.15 | 4.55 | 5.75 | < 4.30 | 4.8% |  | 
CCOc1cc(OCC2CO2)cc2oc3c(OC)cccc3c(=O)c12 (configuration not stated) | 6.08 | 6.09 | 5.92 | 5.93 | 2.5% |  | 
